# In ChEMBL document CHEMBL1165943, “Design and synthesis of new anticancer pyrimidines with multiple-kinase inhibitory effect” (Bioorg Med Chem, 2010):
# How the values were obtained:
# [1] = Cytotoxicity against human Hs 578T cells assessed as cell growth at 0.01 uM after 48 hrs by sulforhodamine B assay; type: functional; conditions: read-out: Activity
# MOLT-4 [2] = test: Cytotoxicity against human MOLT4 cells assessed as cell growth at 10 uM after 48 hrs by sulforhodamine B assay; type: functional; conditions: MOLT-4, 48 h, read-out: Activity
# SNB-75 = test: Cytotoxicity against human SNB75 cells assessed as cell growth at 1 uM after 48 hrs by sulforhodamine B assay; type: functional; conditions: SNB-75, 48 h, read-out: Activity
# A549 = test: Cytotoxicity against human A549 cells assessed as cell growth at 100 nM after 48 hrs by sulforhodamine B assay; type: functional; conditions: A549, 48 h, read-out: Activity
# Method in brief: (§1)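 Cells grown in RPMI 1640 with 5% FBS and 2 mM L-glutamine, seeded at 5,000–40,000 cells/well by doubling time. Time-zero plates TCA-fixed after 24 h. Five concentrations (10-fold or half-log dilutions from DMSO stock) added; 48 h at 37 °C, 5% CO2. Cold TCA fixation (final 10%, 60 min, 4 °C), 0.4% SRB stain, dye solubilized in 10 mM trizma base, A515.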
# HT-29 [3] = test: Cytotoxicity against human HT-29 cells assessed as cell growth at 100 nM after 48 hrs by sulforhodamine B assay; type: functional; conditions: HT-29, 48 h, read-out: Activity
# Malme-3M = test: Cytotoxicity against human MALME-3M cells assessed as cell growth at 0.001 uM after 48 hrs by sulforhodamine B assay; type: functional; conditions: read-out: Activity
# DU-145 [4] = test: Cytotoxicity against human DU145 cells assessed as cell growth at 10 uM after 48 hrs by sulforhodamine B assay; type: functional; conditions: DU-145, 48 h, read-out: Activity
# HT-29 [5] = test: Growth inhibition of human HT-29 cells after 48 hrs by sulforhodamine B assay; type: functional, cell-based; conditions: HT-29, 48 h
# Method in brief: (§2)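 Cells grown in RPMI 1640 with 5% FBS and 2 mM L-glutamine, seeded at 5,000–40,000 cells/well according to doubling time. After 24 h, time-zero plates are TCA-fixed. Five concentrations (10-fold or ½log dilutions, DMSO stocks) are applied for 48 h at 37 °C, 5% CO₂. Cells are TCA-fixed, SRB-stained and read at 515 nm. IC₅₀ is taken from [(Ti−Tz)/(C−Tz)]×100 = 50.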
# SK-MEL-5 = test: Growth inhibition of human SK-MEL-5 cells after 48 hrs by sulforhodamine B assay; type: functional, cell-based; conditions: Homo sapiens, SK-MEL-5, 48 h; method in brief: as §2
# SNB-19 = test: Growth inhibition of human SNB19 cells after 48 hrs by sulforhodamine B assay; type: functional, cell-based; conditions: SNB-19, 48 h; method in brief: as §2
# DU-145 [6] = test: Cytotoxicity against human DU145 cells assessed as cell growth at 0.01 uM after 48 hrs by sulforhodamine B assay; type: functional; conditions: DU-145, 48 h, read-out: Activity
# MDA-MB-468 = test: Cytotoxicity against human MDA-MB-468 cells assessed as cell growth at 1 uM after 48 hrs by sulforhodamine B assay; type: functional; conditions: MDA-MB-468, 48 h, read-out: Activity
# HOP-62 [7] = test: Cytotoxicity against human HOP62 cells assessed as cell growth at 10 uM after 48 hrs by sulforhodamine B assay; type: functional; conditions: HOP-62, 48 h, read-out: Activity
# UACC-62 = test: Cytotoxicity against human UACC62 cells assessed as cell growth at 0.01 uM after 48 hrs by sulforhodamine B assay; type: functional; conditions: UACC-62, 48 h, read-out: Activity
# SF-268 [8] = test: Cytotoxicity against human SF268 cells assessed as cell growth at 1 uM after 48 hrs by sulforhodamine B assay; type: functional; conditions: SF-268, 48 h, read-out: Activity
# NCI-H23 = test: Growth inhibition of human NCI-H23 cells after 48 hrs by sulforhodamine B assay; type: functional, cell-based; conditions: NCI-H23, 48 h; method in brief: as §2
# SF-295 = test: Cytotoxicity against human SF295 cells assessed as cell growth at 10 uM after 48 hrs by sulforhodamine B assay; type: functional; conditions: SF-295, 48 h, read-out: Activity
# HCT-15 = test: Cytotoxicity against human HCT15 cells assessed as cell growth at 1 uM after 48 hrs by sulforhodamine B assay; type: functional; conditions: HCT-15, 48 h, read-out: Activity
# SN12C = test: Cytotoxicity against human SN12C cells assessed as cell growth at 0.001 uM after 48 hrs by sulforhodamine B assay; type: functional; conditions: read-out: Activity
# U-251 = test: Cytotoxicity against human U251 cells assessed as cell growth at 10 uM after 48 hrs by sulforhodamine B assay; type: functional; conditions: U-251, 48 h, read-out: Activity
# HOP-62 [9] = test: Cytotoxicity against human HOP62 cells assessed as cell growth at 0.01 uM after 48 hrs by sulforhodamine B assay; type: functional; conditions: HOP-62, 48 h, read-out: Activity
# MDA-MB-231 = test: Cytotoxicity against human MDA-MB-231 cells assessed as cell growth at 0.001 uM after 48 hrs by sulforhodamine B assay; type: functional; conditions: MDA-MB-231, 48 h, read-out: Activity
# TK-10 = test: Cytotoxicity against human TK10 cells assessed as cell growth at 0.01 uM after 48 hrs by sulforhodamine B assay; type: functional; conditions: TK-10, 48 h, read-out: Activity
# OVCAR-4 = test: Growth inhibition of human OVCAR4 cells after 48 hrs by sulforhodamine B assay; type: functional, cell-based; conditions: Homo sapiens, OVCAR-4, 48 h; method in brief: as §2
# OVCAR-3 = test: Cytotoxicity against human OVCAR-3 cells assessed as cell growth at 0.001 uM after 48 hrs by sulforhodamine B assay; type: functional; conditions: OVCAR-3, 48 h, read-out: Activity
# HT-29 [10] = test: Cytotoxicity against human HT-29 cells assessed as cell growth at 0.01 uM after 48 hrs by sulforhodamine B assay; type: functional; conditions: HT-29, 48 h, read-out: Activity
# BT-549 [11] = test: Cytotoxicity against human BT549 cells assessed as cell growth at 0.01 uM after 48 hrs by sulforhodamine B assay; type: functional; conditions: BT-549, 48 h, read-out: Activity; method in brief: as §1
# BT-549 [12] = test: Cytotoxicity against human BT549 cells assessed as cell growth at 10 uM after 48 hrs by sulforhodamine B assay; type: functional; conditions: BT-549, 48 h, read-out: Activity; method in brief: as §1
# COLO 205 = test: Cytotoxicity against human COLO205 cells assessed as cell growth at 0.01 uM after 48 hrs by sulforhodamine B assay; type: functional; conditions: COLO 205, 48 h, read-out: Activity; method in brief: as §1
# MOLT-4 [13] = test: Cytotoxicity against human MOLT4 cells assessed as cell growth at 0.01 uM after 48 hrs by sulforhodamine B assay; type: functional; conditions: MOLT-4, 48 h, read-out: Activity
# SF-268 [14] = test: Cytotoxicity against human SF268 cells assessed as cell growth at 0.001 uM after 48 hrs by sulforhodamine B assay; type: functional; conditions: SF-268, 48 h, read-out: Activity
# CAKI-1 = test: Cytotoxicity against human Caki1 cells assessed as cell growth at 100 nM after 48 hrs by sulforhodamine B assay; type: functional; conditions: CAKI-1, 48 h, read-out: Activity
# [15] = read-out: LC50 (the source's name)
smiles,measurement,setting,value
CC(=O)Nc1cccc(-c2ccc(-c3ccnc(NC(=O)Nc4cc(C(F)(F)F)cc(C(F)(F)F)c4)n3)cn2)c1.Cl,growth at 0.01 µM,[1],99%
same,growth at 10 µM,MOLT-4 [2],11%
same,growth at 1 µM,SNB-75,54%
same,growth at 0.1 µM,A549,58%
same,growth at 0.1 µM,HT-29 [3],101%
same,growth at 0.001 µM,Malme-3M,92%
same,growth at 10 µM,DU-145 [4],-93%
same,GI50,HT-29 [5],3 µM
same,IC50,HT-29 [5],3 µM
same,TGI,HT-29 [5],8.74 µM
same,CC50,HT-29 [5]; [15],57.6 µM
same,GI50,SK-MEL-5,1.35 µM
same,TGI,SK-MEL-5,2.64 µM
same,IC50,SK-MEL-5; read-out: IC50,1.35 µM
same,CC50,SK-MEL-5; [15],5.13 µM
same,GI50,SNB-19,4.57 µM
same,IC50,SNB-19,4.57 µM
same,TGI,SNB-19,17.8 µM
same,CC50,SNB-19; [15],47.4 µM
same,growth at 0.01 µM,DU-145 [6],95%
same,growth at 1 µM,MDA-MB-468,-79%
same,growth at 10 µM,HOP-62 [7],-36%
same,growth at 0.01 µM,UACC-62,92%
same,growth at 1 µM,SF-268 [8],31%
same,GI50,NCI-H23,2.24 µM
same,IC50,NCI-H23,2.24 µM
same,TGI,NCI-H23,6.94 µM
same,CC50,NCI-H23; [15],43.8 µM
same,growth at 10 µM,SF-295,-33%
same,growth at 1 µM,HCT-15,18%
same,growth at 0.001 µM,SN12C,94%
same,growth at 10 µM,U-251,-96%
same,growth at 0.01 µM,HOP-62 [9],92%
same,growth at 0.001 µM,MDA-MB-231,102%
same,growth at 0.01 µM,TK-10,102%
same,GI50,OVCAR-4,1.57 µM
same,TGI,OVCAR-4,11.1 µM
same,IC50,OVCAR-4; read-out: IC50,1.57 µM
same,CC50,OVCAR-4; [15],39 µM
same,growth at 0.001 µM,OVCAR-3,101%
same,growth at 0.01 µM,HT-29 [10],100%
same,growth at 0.01 µM,BT-549 [11],91%
same,growth at 10 µM,BT-549 [12],-97%
same,growth at 0.01 µM,COLO 205,100%
same,growth at 0.01 µM,MOLT-4 [13],90%
same,growth at 0.001 µM,SF-268 [14],95%
same,growth at 0.1 µM,CAKI-1,64%
